Reference: ChEMBL document CHEMBL5712901, “DOT1L inhibition blocks multiple myeloma cell proliferation by suppressing IRF4-MYC signaling” (2019)
Calls of active or inactive are those of the source. The calls are words filed in the database; no cut-off is given here.

Key:
KMS-12-PE [1] = assay: Effect on human KMS-12-PE cells assessed as change in MYC mRNA level by qRT-PCR analysis; format: functional, cell-based
Outline: (§1)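 Basal MYC and IRF4 mRNA in untreated cells measured by qRT-PCR. Normalized to ACTB; mean of 3 replications ± SEM.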

RPMI-8226 [2] = assay: Induction of growth suppression in human RPMI-8226 cells assessed as reduction H3K79me3 at 1 uM for 3 days Western blot analysis; format: functional, cell-based; conditions: time 3.0 day
Outline: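 RPMI-8226 cells treated with 1 μM DOT1L inhibitor or DMSO for 3 days. H3K79 methylation probed by Western blot with […].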

KMS-12-BM [3] = assay: Effect on human KMS-12-BM cells assessed as decrease in IRF4 mRNA level at 1 uM for 6 days by qRT-PCR analysis; format: functional, cell-based; conditions: time 6.0 day
Outline: (§2)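 qRT-PCR of MYC and IRF4 after 1 μM DOT1L inhibitor for 6 days. Normalized to ACTB; mean of 3 replications ± SEM.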

MM1.S [4] = assay: Induction of cell cycle arrest in human MM1.S cells assessed as increase in accumulation of cells at G0 phase at 1 uM for 6 days; format: functional, cell-based; conditions: time 6.0 day
Outline: (§3)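 Flow cytometric cell cycle analysis of RPMI-8226 and MM.1S cells treated with 1 μM DOT1L inhibitor or DMSO for 6 days. Sub-G1, G0-G1 and S phase populations scored. Summary is from 3 replications, mean ± SEM.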

RPMI-8226 [5] = assay: Induction of apoptosis in human RPMI-8226 cells assessed as necrotic cells at 1 uM for 6 days by annexin-V based propidium iodide staining based flow cytometric analysis (reference value: 3.92%); format: functional; conditions: time 6 day
KMS-12-BM [6] = assay: Effect on human KMS-12-BM cells assessed as change in MYC mRNA level by qRT-PCR analysis; format: functional, cell-based; outline: as §1
MM1.S [7] = assay: Induction of apoptosis in human MM1.S cells assessed as early apoptotic cells at 1 uM for 6 days by annexin-V based propidium iodide staining based flow cytometric analysis (reference value: 14.6%); format: functional; conditions: time 6 day
MM1.S [8] = assay: Induction of apoptosis in human MM1.S cells assessed as viable cells at 1 uM for 6 days by annexin-V based propidium iodide staining based flow cytometric analysis (reference value: 80.4%); format: functional; conditions: 144 h, time 6 day, read-out: Activity
RPMI-8226 [9] = assay: Induction of apoptosis in human RPMI-8226 cells assessed as late apoptotic cells at 1 uM for 3 days by annexin-V based propidium iodide staining based flow cytometric analysis (reference value: 2.43%); format: functional; conditions: time 3 day
RPMI-8226 [10] = assay: Upregulation of IFN in human RPMI-8226 cells assessed as increase in IFI44 gene at 1 uM for 6 days by qRT-PCR analysis; conditions: time 6.0 day
RPMI-8226 [11] = assay: Induction of apoptosis in human RPMI-8226 cells assessed as necrotic cells at 1 uM for 3 days by annexin-V based propidium iodide staining based flow cytometric analysis (reference value: 3.40%); format: functional; conditions: time 3 day
RPMI-8226 [12] = assay: Induction of apoptosis in human RPMI-8226 cells assessed as late apoptotic cells at 1 uM for 6 days by annexin-V based propidium iodide staining based flow cytometric analysis (reference value: 10.5%); format: functional; conditions: time 6 day
MM1.S [13] = assay: Induction of cell cycle arrest in human MM1.S cells assessed as increase in accumulation of cells at G1 phase at 1 uM for 6 days; format: functional, cell-based; conditions: time 6.0 day; outline: as §3
KMS-12-PE [14] = assay: Effect on human KMS-12-PE cells assessed as decrease in MYC mRNA level at 1 uM for 6 days by qRT-PCR analysis; format: functional, cell-based; conditions: time 6.0 day; outline: as §2
MM1.S [15] = assay: Upregulation of IFN in human MM1.S cells assessed as increase in IFIT1 gene at 1 uM for 6 days by qRT-PCR analysis; conditions: time 6.0 day
MM1.S [16] = assay: Antiproliferative activity against human MM1.S cells treated 3 days at 1 uM; format: functional, cell-based; conditions: time 3.0 day
Outline: (§4)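 Cell lines in 6-well plates, 2 × 10^4 to 8 × 10^5 cells/well, exposed to DOT1L inhibitor at 0.25-1 μM or DMSO, with medium and drug refreshed every 3 days. Viability read with Cell Counting Kit-8 on a microplate reader. Values normalized to untreated cells; mean of 3 replications ± SEM.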

KMS-12-BM [17] = assay: Effect on human KMS-12-BM cells assessed as change in IRF4 mRNA level by qRT-PCR analysis; format: functional, cell-based; outline: as §1
KMS-12-PE [18] = assay: Effect on human KMS-12-PE cells assessed as change in IRF4 mRNA level by qRT-PCR analysis; format: functional, cell-based; outline: as §1
KMS-12-BM [19] = assay: Antiproliferative activity against human KMS-12-BM cells treated 3 days at 1 uM; format: functional, cell-based; conditions: time 3.0 day; outline: as §4
MM1.S [20] = assay: Induction of apoptosis in human MM1.S cells assessed as viable cells at 1 uM for 6 days by annexin-V based propidium iodide staining based flow cytometric analysis (reference value: 77.4%); format: functional; conditions: 144 h, time 6 day, read-out: Activity
MM1.S [21] = assay: Induction of apoptosis in human MM1.S cells assessed as late apoptotic cells at 1 uM for 6 days by annexin-V based propidium iodide staining based flow cytometric analysis (reference value: 4.85%); format: functional; conditions: time 6 day
KMS-12-BM [22] = assay: Effect on human KMS-12-BM cells assessed as decrease in MYC mRNA level at 1 uM for 6 days by qRT-PCR analysis; format: functional, cell-based; conditions: time 6.0 day; outline: as §2
RPMI-8226 [23] = assay: Induction of apoptosis in human RPMI-8226 cells assessed as late apoptotic cells at 1 uM for 6 days by annexin-V based propidium iodide staining based flow cytometric analysis (reference value: 8.89%); format: functional; conditions: time 6 day
KMS-12-PE [24] = assay: Effect on human KMS-12-PE cells assessed as decrease in IRF4 mRNA level at 1 uM for 6 days by qRT-PCR analysis; format: functional, cell-based; conditions: time 6.0 day; outline: as §2
RPMI-8226 [25] = assay: Induction of apoptosis in human RPMI-8226 cells assessed as viable cells at 1 uM for 6 days by annexin-V based propidium iodide staining based flow cytometric analysis (reference value: 79.0%); format: functional; conditions: RPMI-8226, 144 h, time 6 day, read-out: Activity
MM1.S [26] = assay: Effect on human MM1.S cells assessed as change in Myc mRNA level at 1 uM for 3 days by ChIP-qPCR analysis; format: functional, cell-based; conditions: time 3.0 day
Outline: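 ChIP-qPCR for H3K79me2 at IRF4-MYC signaling genes after 1 μM inhibitor or DMSO for 3 days. Signal normalized to input DNA. An intergenic region 28 kb upstream of KLF2 served as negative control. Mean of 3 replications ± SEM.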

RPMI-8226 [27] = assay: Upregulation of IFN in human RPMI-8226 cells assessed as increase in IFIT1 gene at 1 uM for 6 days by qRT-PCR analysis; conditions: time 6.0 day
KMS-11 = assay: Antiproliferative activity against human KMS-11 cells treated 3 days at 1 uM; format: functional, cell-based; conditions: time 3.0 day; outline: as §4
MM1.S [28] = assay: Induction of apoptosis in human MM1.S cells assessed as viable cells at 1 uM for 3 days by annexin-V based propidium iodide staining based flow cytometric analysis (reference value: 94.3%); format: functional; conditions: 72 h, time 3 day, read-out: Activity
MM1.S [29] = assay: Upregulation of IFN in human MM1.S cells assessed as increase in IFITM1 gene at 1 uM for 6 days by qRT-PCR analysis; format: functional, cell-based; conditions: time 6.0 day
RPMI-8226 [30] = assay: Induction of apoptosis in human RPMI-8226 cells assessed as viable cells at 1 uM for 6 days by annexin-V based propidium iodide staining based flow cytometric analysis (reference value: 79.67%); format: functional; conditions: RPMI-8226, 144 h, time 6 day, read-out: Activity

SMILES | Activity (KMS-12-PE [1]) | Activity (RPMI-8226 [2]) | Activity (KMS-12-BM [3]) | Activity (MM1.S [4]) | Activity (RPMI-8226 [5]) [%] | Activity (KMS-12-BM [6]) | Activity (MM1.S [7]) [%] | viability at 1 µM (MM1.S [8]) [%] | Activity (RPMI-8226 [9]) [%] | Activity (RPMI-8226 [10]) | Activity (RPMI-8226 [11]) [%] | Activity (RPMI-8226 [12]) [%] | Activity (MM1.S [13]) | Activity (KMS-12-PE [14]) | Activity (MM1.S [15]) | Activity (MM1.S [16]) | Activity (KMS-12-BM [17]) | Activity (KMS-12-PE [18]) | Activity (KMS-12-BM [19]) | viability at 1 µM (MM1.S [20]) [%] | further results
CC(C)N(CCCNC(=O)Nc1ccc(C(C)(C)C)cc1)C[C@H]1O[C@@H](n2cc(Br)c3c(N)ncnc32)[C@H](O)[C@@H]1O | Active | Active | Active | Active | 4.83 | Active | 20.2 | 67.9 | 8.85 | Active | 6.32 | 12.9 | Active | Active | Active | Active | Active | Active | Active | 42.4 | Activity (MM1.S [21]): 11.7%; Activity (KMS-12-BM [22]): Active; Activity (RPMI-8226 [23]): 20.2%; Activity (KMS-12-PE [24]): Active; viability at 1 µM (RPMI-8226 [25]): 60.9%; Activity (MM1.S [26]): Active; Activity (RPMI-8226 [27]): Active; Activity (KMS-11): Active; viability at 1 µM (MM1.S [28]): 92.3%; Activity (MM1.S [29]): Active; viability at 1 µM (RPMI-8226 [30]): 66.9%
CC(C)N(C[C@H]1O[C@@H](n2cnc3c(N)ncnc32)[C@H](O)[C@@H]1O)[C@H]1C[C@@H](CCc2nc3cc(C(C)(C)C)ccc3[nH]2)C1 [PINOMETOSTAT] | Active | Active | Active | Active | 3.98 | Active | 21.1 | 67.5 | 9.83 | Active | 6.18 | 18.3 | Active | Active | Active | Active | Active | Active | Active | 52.8 | Activity (MM1.S [21]): 11.4%; Activity (KMS-12-BM [22]): Active; Activity (RPMI-8226 [23]): 17.5%; Activity (KMS-12-PE [24]): Active; viability at 1 µM (RPMI-8226 [25]): 63.5%; Activity (MM1.S [26]): Active; Activity (RPMI-8226 [27]): Active; Activity (KMS-11): Active; viability at 1 µM (MM1.S [28]): 96.7%; Activity (MM1.S [29]): Active; viability at 1 µM (RPMI-8226 [30]): 50.2%
